SMILES strings stand for the structures. Screen size: about 330,000 compounds; about 350 (0.11%) were called active.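 How the source made its calls: active means activation more than six SD over the plate average, tested at 20 µM; inactive means the rest.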 The sample as a whole holds a higher share of actives than the screen did.

Chain of Apelin receptor (Homo sapiens) (P35414 whole entry, looked up): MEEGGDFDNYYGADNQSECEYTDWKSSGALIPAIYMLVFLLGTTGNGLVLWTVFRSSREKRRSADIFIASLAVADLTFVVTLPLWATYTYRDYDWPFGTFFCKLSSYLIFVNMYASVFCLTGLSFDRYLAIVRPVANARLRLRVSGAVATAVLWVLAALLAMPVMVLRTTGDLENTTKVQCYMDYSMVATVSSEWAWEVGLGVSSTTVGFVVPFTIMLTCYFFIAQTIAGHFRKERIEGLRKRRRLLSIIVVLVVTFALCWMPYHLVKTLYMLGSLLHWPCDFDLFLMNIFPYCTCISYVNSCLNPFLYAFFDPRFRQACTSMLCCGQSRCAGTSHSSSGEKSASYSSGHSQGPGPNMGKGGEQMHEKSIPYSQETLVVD

For the assay, the target named is Apelin receptor (Homo sapiens) (UniProt P35414). The experiment in a line: agonists of human apelin receptor APJ, primary screen, CHO-K1 cells, PathHunter beta-arrestin, luminescence (AID 2520).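 Further: 0% = DMSO alone and 100% = apelin-13 at 10 nM.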 The following applies: at 20 µM, stronger effect = higher value, 0% DMSO wells, 100% apelin. An outline of the steps: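 assay system = CHO-K1 APJ beta-arrestin complementation cell line | input = cell density 1000 per well | dosing = compound 20 µM once, DMSO 1% | timing = compound 90 min 25 °C, reagent 1 h | measured by = luminescence from split beta-galactosidase complementation, Galacton Star/Emerald II substrate | read-out basis = APJ agonist activity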
Take `COc1ccc(C)cc1NC(=O)c1cc(-c2ccccc2)nc2c1cnn2C(C)C`: the activation was -4.65% (inactive).
For `O=C(N/N=C/c1cccc(OCc2ccccc2)c1)c1ccc(Br)o1`, the activation was 12% (inactive).
Then `O=C(COC(=O)C12CC3CC(CC(O)(C3)C1)C2)NC12CC3CC(CC(C3)C1)C2`, with -1.34% (inactive).
Then `Cc1cc(C(=O)NCCc2ccc(Cl)cc2)c(C)o1`, with 7.66% (inactive); and `O=C(Nc1ccc(Cl)cc1)c1cc2nc(C3CC3)cc(C(F)(F)F)n2n1`, with -4.3% (inactive).
As for `O=C1NC(=Nc2ccc(Cl)cc2)SC1Cc1cccc(Cl)c1Cl` (stereo not given), the activation was -3.58% (inactive).
To `Cc1ccc(NC(=O)CN(C)C(=O)c2cccc(S(=O)(=O)N3CCCC3)c2)cc1` belongs -1.65% (inactive).
To `Cc1ccc(C)c(NC(=O)NNC(=O)c2ccc3ccccc3c2O)c1` belongs 10% (inactive); to `Cc1ccc2nc(-c3ccc(NC(=O)c4cccnc4)cc3)oc2c1`, 14.6% (active); to `COC(=O)Cc1cnc(NC(=O)CSc2nc(C(C)C)cc(=O)[nH]2)s1`, -1.9% (inactive).
To `CCCCNC(=O)c1ccccc1NC(=O)C1=C(C)OCCS1` belongs 0.515% (inactive).
Turning to `Cc1cc(C)nc(SCc2nnc(SCC(=O)Nc3ncc(C)s3)n2Cc2ccco2)n1`, the activation is -3.79% (inactive).
In the case of `O=Cc1c(NCCc2cccc(F)c2)c2ccccc2[nH]c1=O`, the activation is -3.46% (inactive).
To `CN1CCN(CC#CCC2(O)c3ccccc3-c3ccccc32)CC1` belongs -0.677% (inactive); to `COc1cccc(CSc2nc3nc(C)cc(C)n3n2)c1`, -1.45% (inactive).
To `O=C(OCCN1C(=O)c2ccccc2C1=O)Oc1ccccc1` belongs -1.77% (inactive); to `O=C(C1CC(=O)N(C2CCCC2)C1)N1CCN(c2cccc(C(F)(F)F)c2)CC1` (stereo not given), 5.77% (inactive); to `CCCS(=O)(=O)N1CCN=C1SCc1cccc(F)c1`, 2.13% (inactive).
Regarding `O=C(NCCc1ccc(Cl)cc1)C1CCCN1C(=O)NCc1ccccc1` (stereo not given), the activation is 0.456% (inactive).
Then `CCc1ccc(CN(C)C(=O)CCc2nnc(-c3ccc(-c4ccccc4)cc3)o2)nc1`, with -3.94% (inactive).
Then `COc1ccccc1N(CC(=O)NC1CCCC1)C(=O)C1(C)CC(=O)N=C2C=CC(C)=CN21` (stereo not given), with -0.286% (inactive).
To `COc1ccccc1Oc1ccc(N2CC(C(=O)OCC(=O)c3ccc(F)cc3)CC2=O)cc1` (stereo not given) belongs -2.79% (inactive).
`COc1ccc(S(=O)(=O)N(CC(=O)NCc2ccco2)c2ccc(F)cc2)cc1`: the activation is -0.367% (inactive).
Then `CN(C)/C=C(\C#N)C(=O)c1cccnc1Oc1cccc(F)c1`, with -4.09% (inactive); and `COc1ccccc1N(C)S(=O)(=O)c1ccc(Cl)c(C(=O)Nc2ccncc2)c1`, with 4.67% (inactive); and `CN(C)N1C(N)=C(C#N)C(c2ccc(Br)cc2)C2=C1CCCC2=O` (stereo not given), with 0.53% (inactive).
As for `Cc1nn(Cc2ccccc2)c(C)c1C(=O)NCCCN1CCCC1=O`, the activation is -4.22% (inactive).
To `CSCCC(C(=O)NC1=NCCS1)N1C(=O)c2ccccc2C1=O` (stereo not given) belongs 0.0635% (inactive).
`CCOc1cc2[nH]c(=O)n(Cc3ccc(C(=O)NCCCN4CCCC4=O)cc3)c(=O)c2cc1OCC`: the activation is 3.97% (inactive).
In the case of `CCOc1ccc(CN2CCN(Cc3ccon3)CC2CCO)cc1` (stereo not given), the activation was -0.588% (inactive).
Take `CSc1ncc(C(=O)Nc2ccc(C)cc2C)c(C)n1`: the activation was -0.333% (inactive).
Then `CCc1ccc2c(c1)cc(CN(C(=S)Nc1ccccc1Cl)C1CC1)c1nnnn12`, with 4.19% (inactive).
To `CCN1CCN(C(C(=O)NC2CCCC2)c2cc3c(cc2[N+](=O)[O-])OCO3)CC1` (stereo not given) belongs 9.21% (inactive); to `CCN1C(=O)c2cccc3c(S(=O)(=O)Nc4ccccc4O)ccc1c23`, 2.45% (inactive).
For `COc1ccc(C)cc1NC(=O)CSc1nnc(CC(=O)Nc2ccccc2F)n1C`, the activation is -3.35% (inactive).
Consider `CCCc1ccc(OCc2ccc(C(=O)N/N=C/c3cccc([N+](=O)[O-])c3)o2)c(OC)c1`, for which the activation is 47.7% (active).
On to `Cc1ccc(S(=O)(=O)NCc2nc3ccccc3c(=O)n2N)cc1`, for which the activation is -0.607% (inactive).
To `Cc1ccc(S(=O)(=O)N(C)C)cc1NC(=O)/C=C/c1cccs1` belongs 2.48% (inactive); to `Cc1nn(C)cc1N1C(=O)c2cccc3c(N)ccc(c23)C1=O`, -0.917% (inactive); to `CN1C(=O)c2ccccc2C(C(=O)NCCCN2CCCC2)C1c1c[nH]c2ccccc12` (stereo not given), -1.97% (inactive).
To `Cc1ccccc1/[N+]([O-])=C/c1ccncc1` belongs 1.01% (inactive); to `CCOC(=O)c1sc(=NC(=O)/C=C/c2cccs2)n(C)c1C`, -1.39% (inactive).
`Cc1nnc(SCC(=O)NC(=O)NC2CCCC2)n1N`: the activation was -4.56% (inactive).
As for `CCOc1ccc(/C=C/C(=O)N(CC)CC(=O)NCc2cccs2)cc1OC`, the activation is 8.54% (inactive).
Regarding `CC1(c2ccccc2)NC(=O)N(CC(=O)Nc2cc(Cl)ccc2N2CCOCC2)C1=O` (stereo not given), the activation is -3.1% (inactive).
Then `c1ccc(C2CCC(N3CCC(N4CCCCC4)CC3)CC2)cc1` (stereo not given), with -3.04% (inactive); and `Cn1c(=O)cc(OCCCC(=O)N2CCN(c3ccccn3)CC2)c2ccccc21`, with -3.56% (inactive).
As to `Cc1c(Cl)c([N+](=O)[O-])nn1Cc1ccc(C(=O)N/N=C\c2cc(Cl)ccc2O)o1`, the activation was 1.67% (inactive).
Then `CC(C(=O)Nc1ccc(F)c(F)c1F)N1CCCCCC1` (stereo not given), with -3.77% (inactive); and `COc1cc2c(cc1OC)C(=O)NCC(C)(C)O2`, with -0.328% (inactive); and `CC(=O)N1CCCc2cc(S(=O)(=O)N3CCCC(C(=O)N4CCN(c5cccc(Cl)c5)CC4)C3)ccc21` (stereo not given), with 19.6% (active).
Take `CCOC(=O)CSc1nnc(NC(=O)C2CC(=O)N(c3ccc(F)cc3)C2)s1` (stereo not given): the activation is -4.52% (inactive).
`CN(CC(=O)NCCc1ccc(S(N)(=O)=O)cc1)CC(=O)Nc1ccc(Cl)cc1`: the activation was -2.04% (inactive).
To `Cc1ccccc1-n1nnc2c(=O)oc3ccccc3c21` belongs 10.2% (active).
To `COc1cccc(N(CC(=O)NC2CCCC2)C(=O)Cn2nnc(-c3ccc(C)o3)n2)c1` belongs 2.12% (inactive); to `O=S(=O)(/C=C/c1ccccc1)N1CCNCC1`, -1.77% (inactive); to `Cc1ccc2c(c1)NCC(C(=O)NC1CCC(C)CC1)O2` (stereo not given), -1.38% (inactive).
To `Cc1cc(NS(=O)(=O)c2ccc(NC(=O)c3cccnc3)cc2)nc(C)n1` belongs 1.41% (inactive); to `O=C(Nc1cccc([N+](=O)[O-])c1)N1CCc2ccccc2C1`, -0.709% (inactive); to `Cc1cccc2cc(CN(Cc3cccs3)C(=S)NCc3ccco3)c(=O)[nH]c12`, -1.92% (inactive).
For `COc1cc(C(=O)Nc2cc(C(F)(F)F)ccc2N2CCOCC2)ccc1O`, the activation was -3.45% (inactive).
To `O=C(N[C@@H](Cc1c[nH]c2ccccc12)C(=O)O)OCC1c2ccccc2-c2ccccc21` belongs 7.88% (inactive); to `CCOC(=O)C1C(c2ccc(OC)c(OC)c2)c2c([nH][nH]c2=O)CC1(C)O` (stereo not given), 0.0386% (inactive).
For the compound `CCc1ccc(N2CC(C(=O)NC3=NCCS3)CC2=O)cc1` (stereo not given), the activation is 10.1% (inactive).
To `COc1ccc(NC(=O)CSc2nncc(=O)n2N)cc1OC` belongs -6.25% (inactive); to `CCn1c(CSCc2c(Cl)cccc2Cl)n[nH]c1=S`, -4.78% (inactive); to `CC(C)(C)n1nnc(CCc2nnn(C(C)(C)C)n2)n1`, -4.6% (inactive).
To `COc1ccccc1NC(=O)C1=C(C)Nc2nc3ccccc3n2C1c1cccs1` (stereo not given) belongs -1.44% (inactive); to `CCOC(CNC(=O)C(=O)NCC(c1ccco1)N1CCN(c2ccc(OC)cc2)CC1)OCC` (stereo not given), -4.81% (inactive).
For the compound `CN1CCN(S(=O)(=O)c2ccc(Nc3ccc(F)cc3)nc2)CC1`, the activation is 7.91% (inactive).
To `CC1CN(C(=O)c2ccc3c(c2)OCO3)OC(c2ccccc2)O1` (stereo not given) belongs -2.94% (inactive).
For `O=C1NC(c2ccccc2)=NC1(Nc1ccccn1)C(F)(F)F` (stereo not given), the activation was 1.8% (inactive).
For the compound `CCCCCCCCCCCCC(NC(C)=O)(C(=O)OCC)C(=O)OCC`, the activation was -3.1% (inactive).
Take `COCn1c(C(O)c2ccccc2)cc2ccccc21` (stereo not given): the activation is -2.04% (inactive).
Then `O=C(c1ccccc1)N1CCN(C(=O)c2cc3nc(-c4ccccc4)cc(C(F)(F)F)n3n2)CC1`, with -0.488% (inactive); and `CC(=O)N1CCCc2cc(S(=O)(=O)N3CCCC(C(=O)NCc4ccc(Cl)cc4)C3)ccc21` (stereo not given), with -0.0955% (inactive); and `O=C(CSc1nc(Nc2ccccc2)nc(N2CCOCC2)n1)Nc1cc(Cl)ccc1O`, with 40.8% (active).
Then `CN1CCC(=O)N([C@H](CO)Cc2ccccc2)CC1`, with -1.16% (inactive); and `Cc1ccsc1C(=O)OCC(=O)Nc1cccc(F)c1`, with -4.87% (inactive); and `Cc1ccc(C(=O)O)cc1-c1ccc(/C=C2\SC(=O)N(CC(=O)Nc3ccc4c(c3)OCO4)C2=O)o1`, with 0.103% (inactive).
To `CCCCn1nnnc1NCc1cc(OC)c(OC)c(OC)c1` belongs -4.13% (inactive).
Take `CN(C(=O)c1cccc(NC(=O)Cc2ccc([N+](=O)[O-])cc2)c1)C1CCC1`: the activation is 0.477% (inactive).
To `CCN1CCN(C(=O)CCN2C(=O)c3ccccc3C2=O)CC1` belongs -1.85% (inactive).
As for `COc1cc(NC(=O)C2=C(C)OCCS2)c(Cl)cc1C(=O)NCCN1CCN(C)CC1`, the activation is 18.9% (active).
Turning to `NS(=O)(=O)c1ccc(CCNC(=O)COC(=O)COc2cccc(C(F)(F)F)c2)cc1`, the activation is -3.07% (inactive).
Then `CCc1ccccc1NC(=O)CN(C)C(=O)COc1ccc(C)nc1[N+](=O)[O-]`, with -1.82% (inactive).
Then `CCn1c(-c2cccnc2Cl)nc2cc(C)c(C)cc21`, with -1.12% (inactive); and `COc1ccc(C)cc1NC(=O)CSc1nnc2ccc(-c3ccccn3)nn12`, with 1.64% (inactive); and `N#CC1=C(N)N(c2ccc(F)cc2)C(=O)C1`, with -4.08% (inactive).
Then `Cc1cc(NC(=O)Nc2ccccc2[N+](=O)[O-])no1`, with -0.224% (inactive).

The values above are taken from PubChem BioAssay AID2520 (Sanford-Burnham Center for Chemical Genomics, 2010).
